Published values collected from several papers.
Protocols differ between the studies behind these lines.
Target: Death-associated protein kinase 1 (DAPK1, Homo sapiens, UniProt P53355)

| Compound | effect on | method | tested at | remaining binding |
| --- | --- | --- | --- | --- |
| C[C@H]1CCN(c2nccc(-c3cnn4ncccc34)n2)C1 | binding | – | 1 µM | 71% |
| O=C(NCCCN1CCOCC1)c1ccc(Nc2nccc(-c3cc4ccccc4s3)n2)cc1 | binding | competition with immobilised ligand | 1 µM | 18% |
| N[C@@H]1CCN(c2nccc(-c3cnn4ncccc34)n2)C1 | binding | – | 1 µM | 97% |
| O=C(NCCCN1CCOCC1)c1ccc(Nc2ncc(Cl)c(-c3ccc(Cl)s3)n2)cc1 | binding | competition with immobilised ligand | 1 µM | 22% |
| Cn1nc(C(=O)NCc2ccc(C(=O)O)cc2)cc1-c1ccc2[nH]ccc2c1 | cell-free assay | competition with immobilised ligand | 0.1 µM | 97% |
| CN(C)c1nccc(-c2cnc3ncccn23)n1 | binding | – | 1 µM | 92% |
| CCN1CCN(Cc2ccc(C(=O)Nc3ccc(C)c(Oc4ccc5c(c4)CC(=O)N5)c3)cc2C(F)(F)F)CC1 | binding | competition with immobilised ligand | 1 µM | 100% |
| O=C(Nc1c[nH]nc1C(=O)NC1CCNCC1)c1cc(F)cc(F)c1 | binding | competition with immobilised ligand | 1 µM | 100% |
| CCCOc1ccc([C@H]2[C@H](C(=O)O)[C@@H](c3ccc4c(c3)OCO4)CN2CC(=O)Nc2c(CC)cccc2CC)cc1 | cell-free assay | competition with immobilised ligand | 1 µM | 90% |
| C[C@@H](c1ccc(-n2cnc3c(N)ncnc32)cc1)N1CCc2nn(C)c(Cc3ccccc3)c2C1=O | binding | competition with immobilised ligand | 0.1 µM | 95% |
| Cc1cnc(Nc2ccc(C(=O)N3CCC(N4CCCC4)CC3)cc2)nc1-c1cc2ccccc2s1 | binding | competition with immobilised ligand | 1 µM | 16% |
| COc1cc(-c2cn(C3CCc4c(F)cccc4N(CC(F)(F)F)C3=O)nn2)ccc1-n1cnc(C)c1 (centres unmarked) | cell-free assay | competition with immobilised ligand | 1 µM | 99% |
| CN(C)c1nccc(-c2cnn3ncccc23)n1 | binding | – | 1 µM | 100% |
| NS(=O)(=O)c1cc(NC(=O)C2(c3ccccc3Cl)CC2)ccc1Oc1cccc(Cl)c1 | cell-free assay | competition with immobilised ligand | 1 µM | 98% |
| FC(F)(F)Oc1cccc(-c2cnc3ccc(-c4ccncc4)nn23)c1 | cell-free assay | competition with immobilised ligand | 5 µM | 89% |
| COc1cnc(Nc2cccc(S(N)(=O)=O)c2)nc1N1CCN(c2ccccc2)C(=O)C1 | binding | competition with immobilised ligand | 1 µM | 95% |
| FC(F)(F)c1ccc2c(c1)nc(-c1cccnc1)n2C1CC1 | cell-free assay | competition with immobilised ligand | 1 µM | 100% |
| COc1cnc(Nc2cccc(S(N)(=O)=O)c2)nc1N1CCN(c2ccccc2)CC1 | binding | competition with immobilised ligand | 1 µM | 83% |
| CC1CCCN1c1nccc(-c2cnn3ncccc23)n1 (centres unmarked) | binding | – | 1 µM | 99% |
| Nc1c(C(=O)NCc2ccc(C(=O)NCCCC3CCCCC3)cc2)cnn1-c1ccccc1 | cell-free assay | competition with immobilised ligand | 0.1 µM | 92% |
